NTR1 ag: activates human neurotensin receptor 1 | NTR1-U2OS beta-arrestin-GFP spot imaging, agonist mode | activation, % at 20 µM | P30989 | actives 0.17% (n = 330,000);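 active = activation at or above 40% of the spot to cytoplasm intensity ratio, with at least 20 cells analyzed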
TAAR1 antag: human TAAR1 antagonism | CHO RD-HGA16 TAAR1, Fluo-8 calcium fluorescence, antagonist | inhibition, % at 3 µM | Q96RJ0 | actives 1.5% (n = 360,000);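 active = inhibition above a per-plate cutoff, the mean inhibition of test compounds on that plate plus 3 SD, cut at about 49% in these data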
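Test system: CHO RD-HGA16 cells bearing hTAAR1 | Reagent: β-PEA, EC80 | Compound dosing: 3 µM, single point | Schedule: Dye loading 75 min at 37 °C, then 30 min room temperature | Signal: Calcium fluorescence with Fluo-8 | Evaluation: Percent inhibition of PEA-evoked calcium signal, max/basal emission ratio | Control set: DMSO-only wells and EC80 β-PEA-stimulated wells | Repeats: Singlicate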
OX1R antag-1: human HCRTR1 antagonism. CHO/OX1R cells, Fluo-8 calcium fluorescence, orexin A. actives 0.43% (n = 330,000). inhibition, % at 5 µM. AID 434989;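 active = inhibition above its plate's threshold, mean inhibition of all tested compounds on the plate plus 3 SD, cut at about 37% in these data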
Target sequence (O43613 whole entry, looked up): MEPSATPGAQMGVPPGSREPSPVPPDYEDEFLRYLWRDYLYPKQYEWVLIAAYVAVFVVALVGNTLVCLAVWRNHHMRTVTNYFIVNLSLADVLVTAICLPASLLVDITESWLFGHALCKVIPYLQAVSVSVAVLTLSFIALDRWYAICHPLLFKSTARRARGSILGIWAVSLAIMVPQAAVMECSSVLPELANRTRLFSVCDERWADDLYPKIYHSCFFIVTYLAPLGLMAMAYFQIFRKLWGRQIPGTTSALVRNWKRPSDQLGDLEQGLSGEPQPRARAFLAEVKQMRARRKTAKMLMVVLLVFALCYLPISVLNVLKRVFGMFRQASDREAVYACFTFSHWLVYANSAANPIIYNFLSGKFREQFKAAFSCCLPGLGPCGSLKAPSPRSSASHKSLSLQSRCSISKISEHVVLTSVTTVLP
OX1R antag-2: blocks the human orexin 1 receptor | AID 485270 | OX1R-expressing cells, FRET antagonist read-out | inhibition, % at 6.6 µM | actives 1.8% (n = 330,000) | O43613; in the data active = inhibition mostly above about 38%, no sharp cut-off; inactive = mostly below about 40%
TAAR1 agonist: agonists of human TAAR1; actives 0.99% (n = 360,000); activation, % at 3 µM; CHO RD-HGA16 TAAR1, Fluo-8 calcium fluorescence; vehicle wells 0%, saturating PEA agonist 100%; Q96RJ0;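 active = activation above the mean activation of all test compounds in the run plus 3 SD, cut at about 38% in these data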
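Test system: RD-HGA16 (CHO) cells co-expressing Gα16 and hTAAR1 / Benchmarks: DMSO vehicle as 0%, PEA at EC100 as 100% / Repeats: no replicates (n 1) / Measure: % activation from peak over basal fluorescence ratio, DMSO-to-PEA scaled / Timing: 17-24 h plating, Fluo-8 75 min 37 °C, 30 min RT / Technique: kinetic Fluo-8 calcium fluorescence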
CHO parental Ca: counter-screen: ATP calcium response change in parental CHO cells; actives 0.63% (n = 330,000); parental CHO-K1, ATP-induced calcium, Fluo-8 fluorescence; inhibition, % at 5.6 µM;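 active = inhibition above that plate's mean sample inhibition plus 3 SD, cut at about 26% in these data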
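Measured by: calcium-sensitive Fluo-8 fluorescence / Test system: CHO parental line / Controls: ATP-challenged DMSO wells low, unchallenged DMSO wells high / Measure: % inhibition / Compound: single nominal dose of 5.6 µM per compound / Replicates: single well per compound, no replicates / Reagent: ATP as calcium-mobilizing challenge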
Hits are given with their value. Hits are enriched below; roughly 4% of the tested compounds scored in any of these assays.

Screening Cc1cccn2c(=O)c3cc(C(=O)NCC4CCCO4)c(=N)n(CC4CCCO4)c3nc12 (stereo not drawn) returned NTR1 ag inactive, TAAR1 antag inactive, OX1R antag-1 inactive, OX1R antag-2 63, TAAR1 agonist inactive and CHO parental Ca inactive.
Screening Cc1cc(C)cc(N(CC(=O)Nc2ccccc2)C2=NC3CS(=O)(=O)CC3S2)c1 (stereo not drawn) returned NTR1 ag inactive, TAAR1 antag inactive, OX1R antag-1 inactive, OX1R antag-2 61, TAAR1 agonist inactive and CHO parental Ca inactive.
For Clc1cccc(Cl)c1/C=C/c1nc2ccccc2[nH]1 the results were NTR1 ag inactive, OX1R antag-1 inactive, OX1R antag-2 50 and CHO parental Ca inactive.
For Cc1ccc2nc(N(CCCN(C)C)C(=O)COc3ccc(Cl)cc3)sc2c1 the results were NTR1 ag inactive, TAAR1 antag inactive, OX1R antag-1 inactive, OX1R antag-2 inactive, TAAR1 agonist 45 and CHO parental Ca inactive.
For O=C(OCn1nnc2ccccc2c1=O)c1ccc(F)c(S(=O)(=O)N2CCOCC2)c1 the results were TAAR1 antag inactive and TAAR1 agonist inactive.
Cc1csc2c(N3CCN(C(=O)Nc4ccc(Cl)c(Cl)c4)CC3)ncnc12 was read as NTR1 ag inactive, TAAR1 antag inactive, OX1R antag-1 43, OX1R antag-2 inactive, TAAR1 agonist inactive and CHO parental Ca inactive.
CSc1ccc(S(=O)(=O)NCC(=O)OCC(=O)N2CCCC2=O)cc1[N+](=O)[O-] was read as NTR1 ag inactive, TAAR1 antag inactive, OX1R antag-1 inactive, OX1R antag-2 56, TAAR1 agonist inactive and CHO parental Ca inactive.
Screening CN(c1ccccc1)S(=O)(=O)c1ccc(-c2ccccc2)cc1 returned NTR1 ag inactive, TAAR1 antag 52, OX1R antag-1 inactive, OX1R antag-2 inactive, TAAR1 agonist inactive and CHO parental Ca inactive.
Screening O=C(/C=C(\Nc1ccc(F)cc1)c1ccccc1)c1ccccc1 returned TAAR1 antag inactive and TAAR1 agonist inactive.
Screening c1ccc2c(c1)nc(Nc1ccc(N3CCCCC3)cc1)c1nncn12 returned NTR1 ag inactive, TAAR1 antag inactive, OX1R antag-1 inactive, OX1R antag-2 inactive, TAAR1 agonist inactive and CHO parental Ca inactive.
For O=S(=O)(c1ccc(S(=O)(=O)N2CCCC2)cc1)N1CCCCC1 the results were NTR1 ag inactive, OX1R antag-1 inactive, OX1R antag-2 inactive and CHO parental Ca inactive.
For O=C(NCc1cccc(CNC(=O)c2ccco2)c1)c1ccco1 the results were NTR1 ag inactive, TAAR1 antag inactive, OX1R antag-1 inactive, OX1R antag-2 inactive, TAAR1 agonist inactive and CHO parental Ca inactive.
COc1ccccc1C(=O)Nc1nnc(-c2ccccc2)s1 was read as NTR1 ag inactive, TAAR1 antag inactive, OX1R antag-1 inactive, OX1R antag-2 51.2, TAAR1 agonist inactive and CHO parental Ca inactive.
Screening Cc1cccc(C)c1OCC(=O)NNC(=S)NC(=O)C1CC1 returned NTR1 ag inactive, TAAR1 antag inactive, OX1R antag-1 inactive, OX1R antag-2 inactive, TAAR1 agonist 48 and CHO parental Ca inactive.
Screening CC(C)(C)c1ccc(OCCC(=O)NCC(c2cccs2)N2CCOCC2)cc1 (stereo not drawn) returned NTR1 ag inactive, TAAR1 antag inactive, OX1R antag-1 inactive, OX1R antag-2 inactive, TAAR1 agonist inactive and CHO parental Ca inactive.
Screening Cc1nc2cc(-c3cccc(F)c3)nn2c(C)c1CCC(=O)NC(C)c1ccc2c(c1)OCCO2 (stereo not drawn) returned NTR1 ag inactive, TAAR1 antag inactive, OX1R antag-1 inactive, OX1R antag-2 49, TAAR1 agonist inactive and CHO parental Ca inactive.
Screening Cc1[nH]c2ccccc2c1/C=N/NC(=O)c1cc(-c2ccccc2)n[nH]1 returned NTR1 ag inactive, TAAR1 antag 61, OX1R antag-1 inactive, OX1R antag-2 70, TAAR1 agonist inactive and CHO parental Ca inactive.
O=C(COC(=O)c1ccc(O)cc1)Nc1ccc(Cl)cc1 was read as NTR1 ag inactive, TAAR1 antag inactive, OX1R antag-1 inactive, OX1R antag-2 inactive, TAAR1 agonist 41 and CHO parental Ca inactive.
Screening CCCS(=O)(=O)Nc1cccc(-c2ccc3nnc(C)n3n2)c1 returned NTR1 ag inactive, TAAR1 antag inactive, OX1R antag-1 inactive, OX1R antag-2 inactive, TAAR1 agonist inactive and CHO parental Ca inactive.
For O=C(Nc1nccs1)c1cn(-c2ccccc2)nc1-c1ccncc1 the results were NTR1 ag inactive, TAAR1 antag inactive, OX1R antag-1 inactive, OX1R antag-2 inactive, TAAR1 agonist 38 and CHO parental Ca inactive.
For Cc1cccn2c(=O)c3cc(C(=O)NCc4ccc(F)cc4)c(=N)n(CC4CCCO4)c3nc12 (stereo not drawn) the results were NTR1 ag inactive, TAAR1 antag inactive, OX1R antag-1 inactive, OX1R antag-2 inactive, TAAR1 agonist inactive and CHO parental Ca inactive.
Screening O=C(NCc1ccccc1)C(c1ccccc1)N(Cc1cccs1)C(=O)c1cnccn1 (stereo not drawn) returned NTR1 ag inactive, TAAR1 antag 62.1, OX1R antag-1 inactive, OX1R antag-2 inactive, TAAR1 agonist inactive and CHO parental Ca inactive.
Screening CC(C)c1ccc(CC(=O)N2CCC2(C)C(=O)Nc2cnc3ccccc3c2)cc1 (stereo not drawn) returned TAAR1 antag inactive and TAAR1 agonist inactive.
Screening CCOC1=C2[C@@H](CN(S(=O)(=O)c3ccc(C)cc3)[C@H]2c2ccccc2)[C@H]2C(=O)N(c3ccccc3)C(=O)[C@H]2C1 returned TAAR1 antag inactive and TAAR1 agonist inactive.
`O=C(NC1CCN(C(=S)Nc2ccc(F)cc2)CC1)c1ccco1` gave NTR1 ag inactive, TAAR1 antag inactive, OX1R antag-1 inactive, OX1R antag-2 inactive, TAAR1 agonist inactive and CHO parental Ca inactive.
Screening NC(=N\N=Cc1ccccc1)/C(N)=N/N=Cc1ccccc1 returned TAAR1 antag inactive and TAAR1 agonist inactive.
For OCCCc1nc2n(n1)C(c1cccs1)C=C(c1ccccc1)N2 (stereo not drawn) the results were NTR1 ag inactive, OX1R antag-1 inactive, OX1R antag-2 inactive and CHO parental Ca 33.

Screening results (PubChem)
